# Assay results of several laboratories.
# Lines come from different studies, so protocols differ.
# Target: Tyrosine-protein kinase ABL2 (ABL2, Homo sapiens, UniProt P42684)
Compound,assay,conditions,remaining binding [%]
O=C(NCCCC1CCCCC1)c1ccc(CNC(=O)c2cnn(-c3ccccc3)c2C(F)(F)F)cc1,"cell-free assay, competition with immobilised ligand",0.1 µM,87
C[C@@H]1CCN(c2nccc(-c3cnn4ncccc34)n2)C1,binding,1 µM,76
CS(=O)(=O)N1CCCC(NC(=O)[C@H](CCC2CCCCC2)NC(=O)c2ccc(CNC(=O)c3cnc4ccccn34)cc2)C1 (stereo partly drawn),"cell-free assay, competition with immobilised ligand",0.1 µM,56
COc1ccnn2ncc(-c3ccnc(N(C)C)n3)c12,binding,1 µM,86
COc1cnc(Nc2cccc(S(N)(=O)=O)c2)nc1N1CCN(c2ccccc2)CC1,"binding, competition with immobilised ligand",1 µM,98
O=C(c1ccc(Nc2ncc(Cl)c(-c3ccc(Cl)s3)n2)cc1)N1CCC(N2CCCC2)CC1,"binding, competition with immobilised ligand",1 µM,56
O=C(NCc1ncc(C(F)(F)F)cc1Cl)c1ccc2c(c1)C1(CCS(=O)(=O)CC1)[C@@H](C1CC1)N2S(=O)(=O)c1ccc(F)cc1,"cell-free assay, competition with immobilised ligand",1 µM,100
Cc1c(-c2ccccc2)oc2c(C(=O)OCCN3CCCCC3)cccc2c1=O,"cell-free assay, competition with immobilised ligand",0.1 µM,100
CN(CCCC(F)(F)F)c1nccc(-c2cnn3ncccc23)n1,binding,1 µM,93
COc1cc2ncnc(Nc3ccc(F)c(Cl)c3)c2cc1OCCCN1CCOCC1,"cell-free assay, competition with immobilised ligand",10 µM,83
O=C(Nc1c[nH]nc1C(=O)NC1CCNCC1)c1cc(F)cc(F)c1,"binding, competition with immobilised ligand",1 µM,100
CN(C)c1nccc(-c2cnc3ncccn23)n1,binding,1 µM,99
O=C(NCCCN1CCOCC1)c1ccc(Nc2ncc(Cl)c(-c3ccc(Cl)s3)n2)cc1,"binding, competition with immobilised ligand",1 µM,67
C[C@@H](c1ccc(-n2cnc3c(N)ncnc32)cc1)N1CCc2nn(C)c(Cc3ccccc3)c2C1=O,"binding, competition with immobilised ligand",0.1 µM,76
CN(C)c1nccc(-c2cnn3ncccc23)n1,binding,1 µM,99
CCN(CC)Cc1cc(Nc2ccnc3cc(Cl)ccc23)ccc1O,"cell-free assay, competition with immobilised ligand",10 µM,100
CO[C@@H](C)c1c(Nc2ccc([C@H](N(C)C(=O)C3CCS(=O)(=O)CC3)C(F)(F)F)cc2)cnc2cc(Cl)nn12,"cell-free assay, competition with immobilised ligand",1 µM,85
CNC(=O)c1cc(Oc2ccc(NC(=O)Nc3ccc(Cl)c(C(F)(F)F)c3)cc2)ccn1,"cell-free assay, competition with immobilised ligand",10 µM,33
CSc1cccnc1N1CCN(Cc2nc3ccccc3[nH]2)CC1,"cell-free assay, competition with immobilised ligand",1 µM,98
CN1CC[C@H](c2c(O)cc(O)c3c(=O)cc(-c4ccccc4Cl)oc23)[C@H](O)C1,"cell-free assay, competition with immobilised ligand",0.1 µM,100
O=C(NCCCN1CCOCC1)c1ccc(Nc2nccc(-c3cc4ccccc4s3)n2)cc1,"binding, competition with immobilised ligand",1 µM,85
CCN1CCN(Cc2ccc(C(=O)Nc3ccc(C)c(Oc4ccc5c(c4)CC(=O)N5)c3)cc2C(F)(F)F)CC1,"binding, competition with immobilised ligand",1 µM,20
C=CC(=O)N1CCC(C(=O)NCC(=O)N2CCN(c3nc(-c4cnc(N)nc4C(F)F)nc(N4CCOCC4)n3)CC2)CC1,"binding, competition with immobilised ligand",1 µM,91
CS(=O)(=O)CCNCc1ccc(-c2ccc3ncnc(Nc4ccc(OCc5cccc(F)c5)c(Cl)c4)c3c2)o1,"cell-free assay, competition with immobilised ligand",0.1 µM,99
CNC(=O)Nc1ccc2c(c1)[C@@]1(CC2)OC(=O)N(CC(=O)N(Cc2ccc(F)cc2)[C@@H](C)C(F)(F)F)C1=O,"cell-free assay, competition with immobilised ligand",1 µM,84
CCN(CC)CCNC(=O)c1c(C)[nH]c(/C=C2\C(=O)Nc3ccc(F)cc32)c1C,"cell-free assay, competition with immobilised ligand",0.1 µM,92
C[C@@H](c1cccc(C#N)c1)n1cc(Cl)cc(C(N)=O)c1=N,"cell-free assay, competition with immobilised ligand",1 µM,84
COc1cnc(Nc2cccc(S(N)(=O)=O)c2)nc1N1CCN(c2ccccc2)C(=O)C1,"binding, competition with immobilised ligand",1 µM,100
CN(C)c1ncc(F)c(-c2cnn3ncccc23)n1,binding,1 µM,100
CNCc1ccccc1-c1csc([C@@H](C)Nc2nc(C)nc3cc(OC)c(OC)cc23)c1,"cell-free assay, competition with immobilised ligand",1 µM,100
